# In publication PMC3329777 (The Journal of Organic Chemistry, 2010):
# Like-named read-outs stand apart in the source and are kept apart here.
# Legend:
# PC3 (prostate) cells = experiment: Cell proliferation assay; assay type: cell-based, human
# In short: (§1)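 DU145, PC3 and MDA-MB-231 lines only. Cells came from ATCC frozen stocks. PC3 was grown in F12K, DU145 and MDA-MB-231 in DMEM, all with 10% FBS plus penicillin/streptomycin. Equal cell numbers were seeded and held at 37 °C, 5% CO2 until log phase. Medium was then replaced with test compound (0–30 μM) for 48 h, then removed and plates frozen at -80 °C. After thawing to rt, CyQuant reagent was added and fluorescence read at 485/530 nm. Eight replicates per concentration; values are cell-number increase versus untreated controls, mean ± SE.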
# DU145 (prostate) cells = experiment: Cell proliferation assay; assay type: cell-based, human
# In short: as §1
# [1] = tested on: MDA-MB-231 (breast) cells; experiment: Cell proliferation assay; assay type: cell-based, human
# In short: as §1
# [2] = tested on: Jurkat (T-cell leukemia) cells; experiment: MTS cytotoxicity assay, Jurkat cells; assay type: cell-based; conditions: Homo sapiens, 24 h, read-out: IC50 Jurkat
# In short: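 Jurkat line: cells were kept in RPMI-1640 with 10% fetal bovine serum and penicillin-streptomycin (100 U/mL / 100 μg/mL) at 37 °C, humidified 5% CO2. They were seeded at 2,000 cells/well in 96-well plates. After 24 h they were exposed to a range of test compound concentrations for […]. Growth was measured by MTS reagent with absorbance at 490 nm, expressed relative to compound-free controls, mean ± SE.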
# [3] = tested on: PC3, DU145, MDA-MB-231 and Jurkat cells; experiment: Antiproliferative activity against four human tumor cell lines; assay type: cell-based
# [4] = Decomposition of polysulfanes with hydroxide ion, monitored by HPLC; assay type: physicochemical; conditions: 6A-F 2.5 mM, methanol/water 99.9:0.1, after 1 hr
# In short: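 Test polysulfane mixture (2.5 mM) with acetanilide internal standard (0.25 mM) was treated with NaOH (0.625, 1.25, 1.875 or 2.5 mM) in methanol. After 1 h of equilibration, samples were analysed by reversed-phase C18 HPLC at 1 mL/min, rt, with UV at 254 nm. Elution used a methanol/water gradient of 15→95% methanol over 30 min, held 15 min.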
# [5] = Ethanethiol-induced desulfuration; assay type: physicochemical
# [6] = Intrinsic solubility determination; assay type: physicochemical
# [7] = cited from earlier work
# [8] = room temperature, equilibrium time 24 h, average of three measurements
Compound,"Polysulfanes and elemental sulfur distribution (HPLC, internal standard = 100) ([4]; 0.25 hydroxide ion equivalents)","Polysulfanes and elemental sulfur distribution (HPLC, internal standard = 100) ([4]; 0.5 hydroxide ion equivalents)","Polysulfanes and elemental sulfur distribution (HPLC, internal standard = 100) ([4]; 0.75 hydroxide ion equivalents)","Polysulfanes and elemental sulfur distribution (HPLC, internal standard = 100) ([4]; 1.0 hydroxide ion equivalents)",other results
"Sc1ccccc1S [1,2-Benzenedithiol]",,,,,"Effect on growth of PC3 cells (PC3 (prostate) cells; 48 h): stimulated the growth; IC50 PC-3 (PC3 (prostate) cells; 48 h incubation, 0–30 μM, 96-well plates): No effect; IC50 (DU145 (prostate) cells; Homo sapiens, DU-145, 48 h, read-out: IC50 DU145): > 30 µM; Inhibition of proliferation of DU145 cells (DU145 (prostate) cells; at concentrations of 10 μM and above, 48 h): ~ 40%; Effect on proliferation of MDA-MB-231 cells ([1]; 48 h): minimal effect; IC50 ([1]; Homo sapiens, MDA-MB-231, 48 h, read-out: IC50 MDA-MB-231): > 30 µM; IC50 [2]: 60 µM; Toxicity to the cancer cell lines (in words) [3]: nontoxic"
"COCCOCCOCCNC(=O)c1ccc2c(c1)SSSSSSSSS2 [Compound 6F, N-(2-(2-(2-Methoxyethoxy)ethoxy)ethyl)benzo[j][1,2,3,4,5,6,7,8,9]nonathiacyclo-undecine-11-carboxamide]",2.1,3.7,3.8,3.1,
"[S] [Compound S8, Elemental sulfur]",12.3,23.1,26.7,32.4,"Fold lower solubility by comparison to 6A-F [6]: ~ 50 fold; Solubility in methanol [6, 8]: 330 ± 30 µg/mL; Solubility in water [6, 8]: 0.14 ± 0.02 µg/mL; Solubility in ethanol [7]: 510 µg/mL; Solubility in water [7]: 0.4 µg/mL"

# Continued, in another order:
"Polysulfanes and elemental sulfur distribution (HPLC, internal standard = 100) ([4]; 0.25 hydroxide ion equivalents)","Polysulfanes and elemental sulfur distribution (HPLC, internal standard = 100) ([4]; 0.5 hydroxide ion equivalents)","Polysulfanes and elemental sulfur distribution (HPLC, internal standard = 100) ([4]; 0.75 hydroxide ion equivalents)","Polysulfanes and elemental sulfur distribution (HPLC, internal standard = 100) ([4]; 1.0 hydroxide ion equivalents)",Compound,other results
10.9,13.2,14.2,14.2,"COCCOCCOCCNC(=O)c1ccc2c(c1)SSS2 [Compound 6A, N-(2-(2-(2-Methoxyethoxy)ethoxy)ethyl)benzo[d][1,2,3]trithiole-5-carboxamide]",
362.4,289.2,222.9,163.9,"COCCOCCOCCNC(=O)c1ccc2c(c1)SSSSS2 [Compound 6C, N-(2-(2-(2-Methoxyethoxy)ethoxy)ethyl)benzo[f][1,2,3,4,5]pentathiepine-7-carboxamide]",Time of ethanethiol-induced desulfuration ([5]; in aqueous methanol): ~ 2 min; Time of ethanethiol-induced desulfuration ([5]; in benzene): 4 h
2.3,2.1,1.8,1.5,"COCCOCCOCCNC(=O)c1ccc2ssssssc2c1 [Compound 6D, N-(2-(2-(2-methoxyethoxy)ethoxy)ethyl)benzo[g][1,2,3,4,5,6]hexathiocine-8-carboxamide]",
3.0,2.8,4.7,1.6,"COCCOCCOCCNC(=O)c1ccc2c(c1)SSSSSSS2 [Compound 6E, N-(2-(2-(2-Methoxyethoxy)ethoxy)ethyl)benzo[h][1,2,3,4,5,6,7]heptathionine-9-carboxamide]",
